Experiments:
NCI-H460 = assay: Cytotoxicity against human H460 cells assessed as cell viability after 3 days by sulforhodamine B assay; format: functional, cell-based; settings: NCI-H460, 72 h
In short: (§1)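 Monolayer cultures were grown in RPMI-1640 or DMEM with 10% heat-inactivated fetal calf serum and penicillin/streptomycin, at 37°C and 5% CO2. Cells were exposed for 3 days to compound from 10−4.5 M (31.6 μM) down to 10−8 M (10 nM), with 1% DMSO as the control. Viability was read by sulforhodamine B. IC50 was the dose halving surviving cells versus control, run in quadruplicate and repeated at least three times.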

[1] = Stability of compound at pH 7.4; format: physicochemical; settings: buffer
[2] = Cytotoxicity against human T29 cells assessed as cell viability after 3 days by sulforhodamine B assay; format: cell-based; settings: T29, 72 h; in short: as §1
[3] = Stability of compound at pH 2; format: physicochemical; settings: buffer
[4] = Cytotoxicity against mutant K-ras-transformed human T29Kt1 cells assessed as cell viability after 3 days by sulforhodamine B assay; format: functional, cell-based; settings: T29Kt1, 72 h; in short: as §1

SMILES | IC50 (NCI-H460) [µM] | Stability [1] | IC50 [2] [µM] | Stability [3] | IC50 [4] [µM]
O=Cc1cn(Cc2cccc(Cl)c2)c2ccc(F)cc12 | 0.37 | Stable | > 31.6 | Stable | 1.5
O=CC1C(=O)N(Cc2ccc(Cl)cc2)c2cc(Cl)ccc21 (stereo not drawn) | 18.2 | Stable | 18.6 | Stable | 18.2
COC(=O)c1cn(Cc2ccc(Br)cc2)c2ccccc12 | 5 | – | 5 | – | 6.3
OCc1cc2cc(F)ccc2n1Cc1ccc(Cl)cc1 | 11.5 | – | 17.4 | – | 15.1
Cc1ccc(Cn2cc(C=O)c3ccccc32)cc1 | 0.063 | Stable | > 31.6 | Stable | 3.98
OCCCc1cn(Cc2ccccc2)c2ccccc12 | > 31.6 | – | > 31.6 | – | > 31.6
CC(=O)c1cn(Cc2ccccc2Cl)c2ccccc12 | > 31.6 | – | > 31.6 | – | > 31.6
O=Cc1cn(Cc2cccc(F)c2)c2ccccc12 | 0.031 | Stable | > 31.6 | Stable | 2.63
O=Cc1cn(Cc2cccc(C(F)(F)F)c2)c2ccccc12 | 0.14 | Stable | > 31.6 | Stable | 1.78
O=Cc1cn(Cc2ccc(Br)c(Br)c2)c2ccccc12 | 0.063 | Stable | > 31.6 | Stable | 0.63
COC(=O)CNCc1cn(Cc2ccc(Cl)cc2)c2ccccc12 | 0.1 | – | 31.6 | – | 5.01
OCCc1cn(Cc2ccc(Cl)cc2)c2ccccc12 | > 31.6 | – | > 31.6 | – | > 31.6
O=Cc1cn(Cc2ccc(Cl)cc2)c2ccc(Cl)cc12 | 0.4 | Stable | > 31.6 | Stable | 10
O=C(O)c1cn(Cc2ccc(Cl)cc2)c2ccccc12 | > 31.6 | – | > 31.6 | – | > 31.6
CC(=O)c1cn(Cc2ccccc2)c2ccccc12 | 10 | – | > 31.6 | – | > 31.6
Brc1cccc(Cn2cc(Cc3cn(Cc4cccc(Br)c4)c4ccccc34)c3ccccc32)c1 | > 31.6 | – | > 31.6 | – | > 31.6
Clc1cccc(Cn2cc(Cc3cn(Cc4cccc(Cl)c4)c4ccccc34)c3ccccc32)c1 | > 31.6 | – | > 31.6 | – | > 31.6
O=C(O)c1cn(Cc2ccccc2)c2ccccc12 | > 31.6 | – | > 31.6 | – | > 31.6
c1ccc(Cn2ccc3ccccc32)cc1 | > 31.6 | – | > 31.6 | – | > 31.6
CC(=O)c1cn(Cc2cccc(Cl)c2)c2ccccc12 | > 31.6 | – | > 31.6 | – | > 31.6
N#Cc1cn(Cc2cccc(Cl)c2)c2ccccc12 | > 31.6 | – | > 31.6 | – | > 31.6
CC(O)c1cn(Cc2ccc(Cl)cc2)c2ccccc12 (stereo not drawn) | 25.1 | – | > 31.5 | – | 19.9
COC(=O)c1cn(Cc2ccc(Cl)cc2)c2ccccc12 | 31.6 | – | 17.7 | – | 25.1
CC(=O)c1cn(Cc2ccc(Cl)cc2)c2ccccc12 | > 31.6 | – | > 31.6 | – | > 31.6
O=C(NC1CCCCC1)OCc1cn(Cc2ccc(Cl)cc2)c2ccccc12 | 0.02 | – | > 31.6 | – | 0.2
Cc1cn(Cc2ccc(Cl)cc2)c2ccccc12 | > 31.6 | – | > 31.6 | – | > 31.6
COCc1cn(Cc2ccc(Cl)cc2)c2ccccc12 | 1.99 | – | > 31.6 | – | 7.94
CC(=O)OCc1cn(Cc2ccc(Cl)cc2)c2ccccc12 | 0.039 | – | > 31.6 | – | 0.063
